# Sampled rows, rich in hits. Any-hit rate of the full collection: about 2.6%.
# E-sel inducer: E-selectin induction on HUVECs; P16581; HUVEC E-selectin immunofluorescence imaging; normalized: neutral wells 0, TNF-alpha wells 100; activation, % at 7.58 µM; actives 0.37% (n = 260,000);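 active means mean E-selectin-positive cell signal at least 10% of the positive control, reached in at least 60% of replicates, without over 20% cell loss; inconclusive means no rule given, readout overlaps actives, possibly toxicity-flagged; inactive means the rest, including those meeting only one limit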
# Target sequence (P16581 whole entry, looked up): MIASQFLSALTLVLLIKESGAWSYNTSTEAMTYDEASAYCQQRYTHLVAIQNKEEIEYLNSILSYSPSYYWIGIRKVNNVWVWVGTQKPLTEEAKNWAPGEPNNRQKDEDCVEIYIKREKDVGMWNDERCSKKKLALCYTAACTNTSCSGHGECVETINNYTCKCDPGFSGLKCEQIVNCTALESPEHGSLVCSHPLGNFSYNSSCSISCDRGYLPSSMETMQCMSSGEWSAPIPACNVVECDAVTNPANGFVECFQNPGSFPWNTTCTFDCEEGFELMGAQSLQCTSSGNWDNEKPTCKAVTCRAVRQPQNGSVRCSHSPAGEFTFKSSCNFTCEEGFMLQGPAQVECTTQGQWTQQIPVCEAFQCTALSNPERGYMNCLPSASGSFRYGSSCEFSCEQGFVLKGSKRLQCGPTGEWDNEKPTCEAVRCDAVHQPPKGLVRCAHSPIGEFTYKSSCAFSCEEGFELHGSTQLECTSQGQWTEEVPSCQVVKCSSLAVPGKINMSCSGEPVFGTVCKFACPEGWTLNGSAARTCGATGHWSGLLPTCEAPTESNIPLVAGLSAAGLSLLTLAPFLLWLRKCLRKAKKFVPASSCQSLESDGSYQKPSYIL
#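 Read-out: % PE-positive cells | Test system: HUVEC | Doses: One compound dose added by pin transfer | Buffer or medium: EGM-2 over gelatin coat | Signal: Immunofluorescence imaging | Benchmarks: TNF-alpha, DMSO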
# miR-122 sensor: inhibitors of miR-122 in Huh7 cells; Huh7 miR-122 Renilla luciferase sensor, 48 h; neutral wells = 0, positive control = 100; activation (reporter increase), % at 12.5 µM; actives 0.3% (n = 340,000); AID 602342;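 active means mean replicate activation score at least 90 and every replicate individually at or above 90; inconclusive means only one of the two criteria met; inactive means neither criterion met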;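 further: higher luciferase means less miR-122 activity so hits act as miR-122 inhibitors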
# CFTR F508del cor: correctors of CFTR F508del function in bronchial epithelial cells; activity (quench increase), % at 7.58 µM; actives 0.36% (n = 350,000); CFBE cells, YFP halide quenching; stimulated with forskolin plus potentiator P3; % fluorescence drop versus neutral controls;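 active means mean added fluorescence quench of at least 8% versus neutral control, with both replicates also reaching 8%; inconclusive means only one of the mean or replicate conditions met; inactive means mean below 8% and not both replicates reaching 8%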;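 further: cells transiently co-express mutant CFTR-F508del with the halide-sensitive YFP; corrector assay measuring rescue of mutant channel to the surface after 24 h compound exposure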
# GSIS activator: primary screen for activators of insulin secretion dependent on glucose, INS-1E cells, GLuc reporter luminescence. activation, % at 16.6 µM. INS-1E GLuc reporter insulin secretion, 2-3 h. actives 0.61% (n = 370,000);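 active means lowest replicate activation of at least 40%, so every replicate reaches that level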;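 further: 0% = median of neutral control wells and 100% = median of IBMX positive control wells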
# ERAP1 HTS inh: blocks human ERAP1 aminopeptidase activity | actives 0.15% (n = 340,000) | Q9NZ08 | inhibition, % at 10.7 µM | recombinant ERAP1, Leu-AMC fluorescence, 60 min | AID 652197;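 active means mean replicate inhibition of at least 30%, or all replicates individually reaching that 30% level; inactive means mean below 30% and not every replicate reaching it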;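 further: 0% = neutral control wells and 100% = L-leucinethiol positive control wells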
# DENV2 CPE: protects cells from dengue virus 2 cytopathic effect; DENV2-infected cells, cytopathic effect rescue, plate reader; CPE inhibition, % at 9.99 µM; actives 1.7% (n = 350,000); AID 651640; in the data active means CPE inhibition above about 20%, passing the limit was not always enough; inconclusive means no clear call, values can overlap the other calls; tested in BHK-21 cells;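 further: 0% = median of neutral control wells and 100% = median of positive control wells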
# The depositor's hits bear a star; ? = inconclusive; . = no result given; [ ] = remark or other dose.
SMILES,E-sel inducer,miR-122 sensor,CFTR F508del cor,GSIS activator,ERAP1 HTS inh,DENV2 CPE
Cc1cc(Cl)c(S(=O)(=O)Nc2ccc3c(c2)OCO3)cc1OCC(=O)NC1CCCCC1,.,94.4*,.,.,.,.
O=C(C[C@@H]1CC[C@@H]2[C@H](COC[C@@H](O)CN2CC2CCCCC2)O1)NCC1CC1,-0.1,-1.6[16.7 µM],-1.8,7.6,-0.8,8.7
COc1ccccc1-c1ccc2c(c1)[C@H]1[C@H](CCN1S(=O)(=O)c1ccccc1OC)[C@@H](CO)N2,0.0,18.0[16.7 µM],3.0,3.7,.,-22.6
COc1ccc(-c2sc3ccccc3c2-c2ccc(OCCN(C)C)cc2)cc1,.,.,-1.1,24.6,2.4,7.1
COc1ccc(NC(=O)N(C)C[C@H]2Oc3ccc(NS(=O)(=O)c4c(C)noc4C)cc3CC(=O)N([C@H](C)CO)C[C@H]2C)cc1,.,-5.0[16.7 µM],-0.7,13.1,-3.6,-6.0
Cc1cc(Cl)c(S(=O)(=O)Nc2ccc3c(c2)OCO3)cc1OCC(N)=O,.,37.1,.,.,.,.
COc1ccc(S(=O)(=O)N(C)C[C@H]2Oc3c(NC(=O)CCCCCC(=O)Nc4ccccc4N)cccc3C(=O)N([C@@H](C)CO)C[C@@H]2C)cc1,-0.3,.,1.0,-7.4,-2.2,32.1*
CN(C)CC#Cc1ccc([C@H]2[C@@H](CO)N3CCCCN(S(=O)(=O)c4ccccc4)C[C@@H]23)cc1,0.3,0.3[16.7 µM],1.4,-4.4,-1.2,44.1*
CCNC(=O)C[C@@H]1CC[C@@H]2[C@@H](COc3ccc(NC(=O)Nc4cccc(OC)c4)cc3C(=O)N2C)O1,76.2*,-6.7[16.7 µM],1.8,0.2,.,3.9
C[C@@H]1CN([C@H](C)CO)C(=O)c2cc(NS(=O)(=O)c3ccc(Cl)cc3)ccc2O[C@@H](C)CCCCO[C@@H]1CN(C)C(=O)NC1CCCCC1,.,4.7[16.7 µM],1.1,-21.0,2.6,3.6
CCCNC(=O)N1CC2(CCN(CC3CCCC3)CC2)c2c(n(C)c3cc(OC)ccc23)[C@H]1CO,0.2,.,-0.2,-0.6,1.5,-8.3
COc1ccc(S(=O)(=O)N(C)C[C@H]2Oc3c(NC(=O)CCCCCC(=O)Nc4ccccc4N)cccc3C(=O)N([C@H](C)CO)C[C@@H]2C)cc1,0.5,.,-1.0,-6.7,0.9,4.4
COc1ccc(C)cc1Nc1c2c(nc3ccccc13)CCC2,2.2,.,13.5*,19.7,-2.0,?
COCC(=O)Nc1ccc2c(c1)C(=O)N(C)C[C@H](OC)[C@H](C)CN[C@@H](C)CO2,-0.2,-7.8[16.7 µM],-1.2,3.2,.,.
CC(=O)N1c2ccc(S(=O)(=O)N3CCCC(C(=O)N4CCCC(C)C4)C3)cc2CC1C (stereo unspecified),.,.,-1.2,2.8,-1.7,-7.5
Cc1ccccc1S(=O)(=O)N1[C@@H]2Cn3c(cccc3=O)[C@H]1[C@@H](C(=O)N1CCOCC1)[C@@H]2CO,0.9,4.3[16.7 µM],0.6,5.2,0.5,-4.9
O=C(Nc1ccc2oc(-c3cccnc3)nc2c1)c1ccc2c(c1)OCCO2,.,.,.,42.9*,.,.
Cc1ccc(-n2ncc3c(=O)[nH]c(SCC(=O)N4CCCC4)nc32)cc1C,-0.6,2.7,1.2,1.3,5.8,63.1*
C[C@H](CO)N1C[C@H](C)[C@H](CN(C)Cc2ccncc2)Oc2ncc(/C=C/c3ccccc3)cc2C1=O,0.1,-5.3[16.7 µM],-2.8,-6.8,1.5,23.1*
COc1ccc(/C=C2/C(=O)OCc3cc(OC)c(OC)cc32)cc1,.,.,.,112.6*,.,.
c1ccc2c(c1)N1CCN=C1N2CCN1CCCCC1,.,-2.3,.,4.9,.,.
CCC(=O)N(C)C[C@H]1Oc2cc(-c3ccccc3F)ccc2S(=O)(=O)N([C@@H](C)CO)C[C@H]1C,0.0,-22.5[16.7 µM],0.7,24.8,2.0,-7.1
CC(=O)c1cccc(-c2csc3ncnc(Sc4nnnn4C)c23)c1,-0.2,-13.0,-10.5,42.0*,-1.3,-3.5
O=C1c2ccccc2/C(=C\c2ccc(Br)nc2)N1c1ccccc1,-0.1,.,0.2,7.0,-0.9,47.2*
COc1cccc(C(=O)NC2=NCCS2)c1,.,-2.0,.,.,.,.
